Results from ChEMBL document CHEMBL1671716, “Antimicrobial susceptibility patterns for recent clinical isolates of anaerobic bacteria in South Korea” (2010).
Values after ≈ are worked out from the molar mass of the structure shown.

How the values were obtained:
Bacteroides fragilis [1] = test: Antimicrobial activity against Bacteroides fragilis after 48 hrs by agar dilution method; type: functional
How it was run: (§1)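 MICs on clinical anaerobe isolates by the CLSI agar dilution method. Inoculum of 10^5 CFU applied with a Steers replicator. Plates incubated 48 h at 37°C in an anaerobic chamber.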

[2] = tested on: Bacteroides thetaiotaomicron; test: Antimicrobial activity against Bacteroides thetaiotaomicron after 48 hrs by agar dilution method; type: functional; how it was run: as §1
Bacteroides caccae [3] = test: Antimicrobial activity against Bacteroides caccae after 48 hrs by agar dilution method; type: functional; how it was run: as §1
Bacteroides fragilis [4] = test: Antimicrobial activity against Bacteroides fragilis assessed as percent susceptible isolates after 48 hrs by agar dilution method; type: functional
Bacteroides fragilis [5] = test: Antimicrobial activity against Bacteroides fragilis assessed as percent resistant isolates after 48 hrs by agar dilution method; type: functional
How it was run: (§2)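 CLSI agar dilution on recent Korean clinical anaerobe isolates. Inoculum 10^5 CFU per spot by replicator. Plates incubated in an anaerobic chamber at 37°C for 48 h. For piperacillin plus tazobactam, tazobactam was held constant at 4 μg/ml. Resistance and susceptibility rates derived from MICs.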

[6] = tested on: Bacteroides thetaiotaomicron; test: Antimicrobial activity against Bacteroides thetaiotaomicron assessed as percent resistant isolates after 48 hrs by agar dilution method; type: functional; how it was run: as §2
Bacteroides caccae [7] = test: Antimicrobial activity against Bacteroides caccae assessed as percent susceptible isolates after 48 hrs by agar dilution method; type: functional
Bacteroides caccae [8] = test: Antimicrobial activity against Bacteroides caccae assessed as percent resistant isolates after 48 hrs by agar dilution method; type: functional; how it was run: as §2
[9] = tested on: Parabacteroides distasonis; test: Antimicrobial activity against Bacteroides distasonis assessed as percent susceptible isolates after 48 hrs by agar dilution method; type: functional
Phocaeicola vulgatus = test: Antimicrobial activity against Bacteroides vulgatus assessed as percent susceptible isolates after 48 hrs by agar dilution method; type: functional
Bacteroides ovatus [10] = test: Antimicrobial activity against Bacteroides ovatus assessed as percent susceptible isolates after 48 hrs by agar dilution method; type: functional
Bacteroides ovatus [11] = test: Antimicrobial activity against Bacteroides ovatus assessed as percent resistant isolates after 48 hrs by agar dilution method; type: functional; how it was run: as §2
Prevotella bivia [12] = test: Antimicrobial activity against Prevotella bivia after 48 hrs by agar dilution method; type: functional
How it was run: (§3)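 CLSI agar dilution (M11-A7); inoculum 10^5 CFU applied by replicator; plates incubated anaerobically 48 h at 37°C. For piperacillin-tazobactam, tazobactam held constant at 4 μg/ml.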

Prevotella buccae [13] = test: Antimicrobial activity against Prevotella buccae after 48 hrs by agar dilution method; type: functional; settings: Segatella buccae; how it was run: as §3
Hoylesella oralis [14] = test: Antimicrobial activity against Prevotella oralis after 48 hrs by agar dilution method; type: functional; how it was run: as §3
Prevotella intermedia [15] = test: Antimicrobial activity against Prevotella intermedia assessed as percent susceptible isolates after 48 hrs by agar dilution method; type: functional; how it was run: as §3
Prevotella intermedia [16] = test: Antimicrobial activity against Prevotella intermedia assessed as percent resistant isolates after 48 hrs by agar dilution method; type: functional; how it was run: as §2
Prevotella bivia [17] = test: Antimicrobial activity against Prevotella bivia assessed as percent susceptible isolates after 48 hrs by agar dilution method; type: functional; how it was run: as §3
Prevotella bivia [18] = test: Antimicrobial activity against Prevotella bivia assessed as percent resistant isolates after 48 hrs by agar dilution method; type: functional; how it was run: as §2
Prevotella buccae [19] = test: Antimicrobial activity against Prevotella buccae assessed as percent susceptible isolates after 48 hrs by agar dilution method; type: functional, Segatella buccae; how it was run: as §3
Hoylesella oralis [20] = test: Antimicrobial activity against Prevotella oralis assessed as percent resistant isolates after 48 hrs by agar dilution method; type: functional; how it was run: as §2
Fusobacterium varium = test: Antimicrobial activity against Fusobacterium varium after 48 hrs by agar dilution method; type: functional; how it was run: as §3
Fusobacterium nucleatum = test: Antimicrobial activity against Fusobacterium nucleatum after 48 hrs by agar dilution method; type: functional; how it was run: as §3
Fusobacterium mortiferum = test: Antimicrobial activity against Fusobacterium mortiferum after 48 hrs by agar dilution method; type: functional; how it was run: as §3
[21] = tested on: Peptostreptococcus anaerobius; test: Antimicrobial activity against Peptostreptococcus anaerobius assessed as percent susceptible isolates after 48 hrs by agar dilution method; type: functional; how it was run: as §2
Parvimonas micra = test: Antimicrobial activity against Peptostreptococcus micros assessed as percent susceptible isolates after 48 hrs by agar dilution method; type: functional; how it was run: as §2
Anaerococcus prevotii [22] = test: Antimicrobial activity against Anaerococcus prevotii after 48 hrs by agar dilution method; type: functional; how it was run: as §1
Anaerococcus prevotii [23] = test: Antimicrobial activity against Anaerococcus prevotii assessed as percent resistant isolates after 48 hrs by agar dilution method; type: functional; how it was run: as §2
[24] = tested on: Peptoniphilus asaccharolyticus; test: Antimicrobial activity against Peptoniphilus asaccharolyticus after 48 hrs by agar dilution method; type: functional; how it was run: as §3
[25] = tested on: Peptoniphilus asaccharolyticus; test: Antimicrobial activity against Peptoniphilus asaccharolyticus assessed as percent susceptible isolates after 48 hrs by agar dilution method; type: functional; how it was run: as §3
[26] = tested on: Peptoniphilus asaccharolyticus; test: Antimicrobial activity against Peptoniphilus asaccharolyticus assessed as percent resistant isolates after 48 hrs by agar dilution method; type: functional; how it was run: as §2
Finegoldia magna [27] = test: Antimicrobial activity against Finegoldia magna after 48 hrs by agar dilution method; type: functional; how it was run: as §3
Finegoldia magna [28] = test: Antimicrobial activity against Finegoldia magna assessed as percent susceptible isolates after 48 hrs by agar dilution method; type: functional; how it was run: as §3
Finegoldia magna [29] = test: Antimicrobial activity against Finegoldia magna assessed as percent resistant isolates after 48 hrs by agar dilution method; type: functional; how it was run: as §2
Clostridioides difficile [30] = test: Antimicrobial activity against Clostridium difficile after 48 hrs by agar dilution method; type: functional
Clostridioides difficile [31] = test: Antimicrobial activity against Clostridium difficile assessed as percent susceptible isolates after 48 hrs by agar dilution method; type: functional
Clostridioides difficile [32] = test: Antimicrobial activity against Clostridium difficile assessed as percent resistant isolates after 48 hrs by agar dilution method; type: functional
Schaalia odontolytica = test: Antimicrobial activity against Actinomyces odontolyticus assessed as percent susceptible isolates after 48 hrs by agar dilution method; type: functional
Schaalia meyeri [33] = test: Antimicrobial activity against Actinomyces meyeri after 48 hrs by agar dilution method; type: functional; how it was run: as §1
Schaalia meyeri [34] = test: Antimicrobial activity against Actinomyces meyeri assessed as percent susceptible isolates after 48 hrs by agar dilution method; type: functional
Actinomyces naeslundii [35] = test: Antimicrobial activity against Actinomyces naeslundii after 48 hrs by agar dilution method; type: functional; how it was run: as §1
Actinomyces naeslundii [36] = test: Antimicrobial activity against Actinomyces naeslundii assessed as percent susceptible isolates after 48 hrs by agar dilution method; type: functional
[37] = tested on: Bifidobacterium adolescentis; test: Antimicrobial activity against Bifidobacterium adolescentis after 48 hrs by agar dilution method; type: functional; how it was run: as §1
[38] = tested on: Bifidobacterium adolescentis; test: Antimicrobial activity against Bifidobacterium adolescentis assessed as percent susceptible isolates after 48 hrs by agar dilution method; type: functional
Eubacterium sp. = test: Antimicrobial activity against Eubacterium sp. after 48 hrs by agar dilution method; type: functional; how it was run: as §3

Compound Cc1ncc([N+](=O)[O-])n1CCO [METRONIDAZOLE] has an MIC50 (Bacteroides fragilis [1]) of 2 mg/L (≈ 11.7 µM), an MIC90 (Bacteroides fragilis [1]) of 2 mg/L (≈ 11.7 µM) and an MIC50 [2] of 2 mg/L (≈ 11.7 µM). It also gave an MIC90 [2] of 2 mg/L (≈ 11.7 µM), an MIC50 (Bacteroides caccae [3]) of 2 mg/L (≈ 11.7 µM) and an MIC90 (Bacteroides caccae [3]) of 2 mg/L (≈ 11.7 µM). It also gave an Activity (Bacteroides fragilis [4]) of 100%, an Activity (Bacteroides fragilis [5]) of 0% and an Activity [6] of 0%. For the same compound, the Activity (Bacteroides caccae [7]) was 100%, the Activity (Bacteroides caccae [8]) was 0% and the Activity [9] was 100%. The Activity (Phocaeicola vulgatus) was 100%, the Activity (Bacteroides ovatus [10]) was 100% and the Activity (Bacteroides ovatus [11]) was 0%. For the same compound, the MIC50 (Prevotella bivia [12]) was 4 mg/L (≈ 23.4 µM), the MIC90 (Prevotella bivia [12]) was 8 mg/L (≈ 46.7 µM) and the MIC50 (Prevotella buccae [13]) was 4 mg/L (≈ 23.4 µM). It also gave an MIC90 (Prevotella buccae [13]) of 8 mg/L (≈ 46.7 µM), an MIC50 (Hoylesella oralis [14]) of 4 mg/L (≈ 23.4 µM) and an MIC90 (Hoylesella oralis [14]) of 8 mg/L (≈ 46.7 µM). It also gave an Activity (Prevotella intermedia [15]) of 100%, an Activity (Prevotella intermedia [16]) of 0% and an Activity (Prevotella bivia [17]) of 100%. For the same compound, the Activity (Prevotella bivia [18]) was 0%, the Activity (Prevotella buccae [19]) was 100% and the Activity (Hoylesella oralis [20]) was 0%. The MIC (Fusobacterium varium) was 0.13 mg/L (≈ 0.76 µM), the MIC (Fusobacterium nucleatum) was 0.13 mg/L (≈ 0.76 µM) and the MIC (Fusobacterium mortiferum) was 0.13 mg/L (≈ 0.76 µM). The Activity [21] was 100%, the Activity (Parvimonas micra) was 0% and the MIC50 (Anaerococcus prevotii [22]) was 1 mg/L (≈ 5.84 µM). It also gave an MIC90 (Anaerococcus prevotii [22]) of 1 mg/L (≈ 5.84 µM), an Activity (Anaerococcus prevotii [23]) of 0% and an MIC50 [24] of 1 mg/L (≈ 5.84 µM). The MIC90 [24] was 1 mg/L (≈ 5.84 µM), the Activity [25] was 100% and the Activity [26] was 0%. For the same compound, the MIC (Finegoldia magna [27]) was 0.5 mg/L (≈ 2.92 µM), the MIC50 (Finegoldia magna [27]) was 0.5 mg/L (≈ 2.92 µM) and the MIC90 (Finegoldia magna [27]) was 1 mg/L (≈ 5.84 µM). For the same compound, the Activity (Finegoldia magna [28]) was 100%, the Activity (Finegoldia magna [29]) was 0% and the MIC50 (Clostridioides difficile [30]) was 1 mg/L (≈ 5.84 µM). It also gave an MIC90 (Clostridioides difficile [30]) of 1 mg/L (≈ 5.84 µM), an Activity (Clostridioides difficile [31]) of 100% and an Activity (Clostridioides difficile [32]) of 0%. The Activity (Schaalia odontolytica) was 46%, the MIC50 (Schaalia meyeri [33]) was 16 mg/L (≈ 93.5 µM) and the MIC90 (Schaalia meyeri [33]) was over 128 mg/L. It also gave an Activity (Schaalia meyeri [34]) of 46%, an MIC50 (Actinomyces naeslundii [35]) of 16 mg/L (≈ 93.5 µM) and an MIC90 (Actinomyces naeslundii [35]) of over 128 mg/L. The Activity (Actinomyces naeslundii [36]) was 46%, the MIC50 [37] was 16 mg/L (≈ 93.5 µM) and the MIC90 [37] was over 128 mg/L. It also gave an Activity [38] of 46%, an MIC50 (Eubacterium sp.) of 16 mg/L (≈ 93.5 µM) and an MIC90 (Eubacterium sp.) of over 128 mg/L.
